Source: PubChem
Myeloid diff MLP: induction of myeloid progenitor differentiation, primary screen, cell-based, flow cytometry, MLPCN library; ER-HoxA9 myeloid progenitors, lysozyme-GFP differentiation; calls only at 10 µM; 360,000 tested, 1% active; AID 624256, 2012;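 active = normalized GFP-positive differentiation at or above the plate's own cutoff, the solvent-only control mean plus 3 SD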;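 note: cells exposed to compound for four days before flow analysis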
Platelet DG rel: inhibitors of platelet dense granule secretion, primary screen, cell-based, MLPCN, human platelets | AID 1663, 2009 | inhibition, %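 (compounds screened at 7.5 µM in platelet-rich plasma)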 | human platelet-rich plasma, SFLLRN dense granule ATP release, luminescence | 300,000 tested, 0.22% active;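 active = mean replicate score, as percent of positive control, at or above 50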
SENP1 inh: human SENP1 catalytic domain inhibitors, primary screen, biochemical, FRET, uHTS | Sentrin-specific protease 1 (Homo sapiens), Q9P0U3 | inhibition, % at 10 µM | recombinant SENP1 catalytic domain, CyPet-SUMO1-YPet FRET cleavage | AID 624204, 2012 | 360,000 tested, 0.21% active;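 active = inhibition at least 30% at 10 µM, raw YFP signal under a set limit, fluorescence ratio 0.5 to 1.5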;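 note: 0% = enzyme with DMSO and 100% = no enzyme wells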
Target sequence (Q9P0U3 419-644 limits assumed): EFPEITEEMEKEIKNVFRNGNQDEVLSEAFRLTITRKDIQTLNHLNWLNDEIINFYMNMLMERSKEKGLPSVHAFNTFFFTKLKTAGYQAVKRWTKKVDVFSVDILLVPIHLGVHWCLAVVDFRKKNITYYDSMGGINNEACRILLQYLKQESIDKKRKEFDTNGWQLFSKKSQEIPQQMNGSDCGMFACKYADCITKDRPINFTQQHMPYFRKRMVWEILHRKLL
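Test system: human SENP1 catalytic domain; medium: Tris pH 8 buffer plus EDTA, NaCl, BME, BSA, NP40, catalase; incubation: 50 min reaction at room temperature; technique: FRET, CFP and YFP emission; controls: no-enzyme low control and enzyme-plus-DMSO high control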
VLA-4 inh: inhibition in human VLA-4 binding assay, primary screen, VLA-4 allosteric modulator project, MLPCN library, flow cytometry, VLA-4 expressing cells; inhibition, % (about 7 µM as worked out from the volumes in the protocol); 330,000 tested, 0.2% active; Integrin alpha-4 (Homo sapiens), P13612; ligand binding flow cytometry; AID 2557, 2010; in the data active = inhibition above about 50%
Myeloid diff CP1: inducers of myeloid progenitor differentiation, confirmation, cell-based, GFP/Mac1 flow cytometry, cherry pick 01. shares compounds with Myeloid diff MLP. ER-HoxA9 myeloid progenitors, GFP/Mac1 double-positive flow. calls only. 2,300 tested, 2% active. AID 651706, 2012;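 active = share of green or green-and-red cells above 9 and 9% in run 1 or 4 and 3% in run 2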
GFP autofluor: compound fluorescence in myeloid differentiation counter-screen. shares compounds with Myeloid diff MLP. ER-HoxA9 myeloid progenitors, no estrogen, GFP autofluorescence flow cytometry; vehicle wells 0%, positive control 100%. fluorescence response, % (concentration not given with the values). 2,300 tested, 7.4% active;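 active = over 5% cells positive for green fluorescent reporter, or over 2% positive for both it and APC stain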;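 note: range taken on the double positive population between DMSO and positive control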
* marks the source's active call; other numbers are inactive results; i = inactive; ? = inconclusive; nt = not tested or not shown; + = active, no number. In the library only some 1.5% were active in any assay of this set; here they are far more common.

SMILES	Myeloid diff MLP	Platelet DG rel	SENP1 inh	VLA-4 inh	Myeloid diff CP1	GFP autofluor
Cc1ccc(C=Nc2ccc(N(C)C)cc2)o1	i	6.2	3.4	-1.7	i	0.0
O=C(CSc1nc(=O)n(CCCN2CCOCC2)c2c1CCCC2)Nc1ccc(F)cc1F	+	10.3	2.1	0.5	i	0.0
Cc1ccc(NC(=S)N(CCCN2CCCC2)Cc2cccn2Cc2ccc(Cl)cc2)cc1Cl	+	4.4	2.1	49.4	i	0.0
O=C(Nc1cccc(S(=O)(=O)N2CCCCCC2)c1)c1cncc(Br)c1	i	nt	-1.9	3.4	i	0.0
O=C(O)CCC(=O)NNC(=O)c1ccc(-c2ccccc2)cc1	i	-37.1	0.4	15.0	i	1.9
COc1ccc(NC(=O)c2ccc([N+](=O)[O-])s2)c([N+](=O)[O-])c1	i	4.6	3.4	-0.7	i	0.0
COc1ccc(C2=Nc3ccccc3N(C(=O)c3ccc(C(F)(F)F)cc3)C2C(=O)Nc2c(C)cccc2C)cc1 (stereo not given)	i	nt	-0.9	nt	i	0.3
Cc1cc(=O)oc2cc(OCc3ccc(S(=O)(=O)N4CCOCC4)cc3)ccc12	+	11.6	4.9	-3.0	i	0.4
COC(=O)c1cc(NC(=O)Cc2cccs2)cc(C(=O)OC)c1	i	14.3	-15.3	15.6	nt	nt
C[C@@H]1CN([C@H](C)CO)C(=O)CCCn2nncc2CO[C@H]1CN(C)C(=O)Nc1cccc2ccccc12	i	nt	-1.5	nt	nt	nt
COC(=O)c1ccc(CNC(=O)C2CCC(=O)N(CCCc3ccccc3)C2)cc1 (stereo not given)	i	-11.7	0.1	-3.7	nt	nt
O=C(Nc1cccc(S(=O)(=O)N2CCCCC2)c1)c1ccc2c(=O)n3c(nc2c1)CCCCC3	i	1.3	1.1	10.8	i	0.0
CCOC(=O)c1c(C)[nH]c(C(=O)COC(=O)c2ccc(F)c(S(=O)(=O)N3CCOCC3)c2)c1C	+	-1.5	0.4	5.8	i	0.6
Clc1ccc2nc(C3CCCCC3)c(CC3CCCCC3)n2c1	i	nt	-1.0	nt	nt	nt
C#CCNC(=O)C1=C[C@H](C2CCCCC2)[C@@H](CCCO)[C@H](OCC)O1	i	-0.6	-1.0	10.8	nt	nt
COc1ccc(NC(=S)N2CCC3CC2c2c(Cl)cccc23)c(OC)c1 (stereo not given)	+	nt	-0.4	nt	+	0.0
OCC1OC(n2cnc3c(N4CCCCC4)ncnc32)C(O)C1O (stereo not given)	i	nt	1.6	nt	nt	nt
Cc1ccc(OCCCC(=O)ON=C(N)c2ccccc2C)cc1	i	nt	1.7	-0.8	nt	nt
CCOc1ccc(S(=O)(=O)Nc2ccccc2C(=O)NCC2CCCO2)cc1 (stereo not given)	i	7.3	2.9	7.8	nt	nt
CCCCc1c(O)c2ccccc2n(CCCC)c1=O	i	2.9	1.3	14.8	nt	nt
Cc1ccc2nc(N3CCN(S(=O)(=O)c4ccc5c(c4)OCCO5)CC3)c(C#N)cc2c1	i	-2.1	-132.6	-7.4	nt	nt
CCOC(=O)N1CCN(C(=O)C2CCN(S(=O)(=O)N3CCCC3)CC2)CC1	+	-5.8	0.1	5.1	i	0.3
CC(CCc1ccco1)NC(=O)Cn1nc(Cc2ccncc2)c2ccccc2c1=O (stereo not given)	i	-3.3	0.3	1.3	i	0.2
O=C1CCCN1CCCNS(=O)(=O)c1ccc(Cl)c(C(=O)N2CCOCC2)c1	i	-6.8	0.6	29.6	i	0.0
CSC[C@H]1CN(Cc2ccccc2)C(=O)[C@@H]1CC(=O)Nc1ccc(Br)cc1	i	nt	0.6	nt	nt	nt
SMILES	Myeloid diff MLP	Platelet DG rel	SENP1 inh	VLA-4 inh	Myeloid diff CP1	GFP autofluor
Cc1cc(=O)[nH]c(SCCOc2cccc(C(F)(F)F)c2)n1	nt	-15.2	1.9	7.1	i	3.4
COc1ccccc1C(=O)NCCC(=O)Nc1ncccc1O	i	?	0.5	0.0	nt	nt
NS(=O)(=O)c1ccc(Nc2ncccc2[N+](=O)[O-])cc1	+	-9.4	-0.4	0.0	i	0.2
O=C1C2C3C=CC(C3=C(c3ccccc3)c3ccccc3)C2C(=O)N1CCO (stereo not given)	i	1.6	1.2	0.3	nt	nt
O=C(CCS(=O)(=O)c1ccc(Cl)cc1)Nc1nnc(-c2ccco2)o1	+	3.0	0.2	4.0	i	0.0
CC1(C)CC(=O)C2=C(C1)N(Cc1ccco1)C(=O)C2(NC(=O)C1CCCCC1)C(F)(F)F (stereo not given)	i	-1.6	-1.0	-1.2	i	0.3
COc1ccc(C2CC(C(F)(F)F)n3nc(C(=O)O)c(Cl)c3N2)cc1OC (stereo not given)	i	5.2	0.6	-0.6	i	0.0
O=C(NCc1ccccc1Cl)[C@H]1CCCN1C(=O)[C@H]1CCCN1C(=O)c1ccccc1	i	nt	1.3	nt	nt	nt
Nc1cc(=O)[nH]c(SCC(=O)Nc2ccc([N+](=O)[O-])cc2)n1	i	16.2	0.8	nt	nt	nt
Cc1nc(C)c(/C(O)=C/c2nc3ccccc3oc2=O)s1	+	2.4	2.8	6.4	i	0.4
CCN1C(=O)[C@@H]2[C@@H](c3ccc(-c4ccc(Cl)c(Cl)c4)c(OC)c3)N3CCC[C@@]3(C(=O)OC)[C@@H]2C1=O	i	nt	-0.3	23.4	nt	nt
Cc1ccc2ncnc(-c3ccccc3)c2c1	i	21.7	-6.1	1.7	nt	nt
CCN1CCN(c2ccc(S(=O)(=O)N3CCCCC3)cc2NC(=O)c2ccc([N+](=O)[O-])o2)CC1	i	-26.6	-0.1	7.0	i	0.0
CCOc1ccc(S(=O)(=O)N2CCC(C(=O)N3CCN(c4ccccc4F)CC3)CC2)cc1C	?	-3.6	0.3	-8.9	nt	nt
CC(C(=O)NCC1CCCCC1)N1CCc2ccccc2C1 (stereo not given)	i	-1.5	-2.3	6.7	nt	nt
Cc1ccc(N/C(N)=N/c2nc3c(c(=O)[nH]2)CCCC3)c(C)c1	+	-10.4	2.0	14.8	i	0.8
COc1ccc2cc(CN(CC3CCCO3)S(=O)(=O)c3ccccc3)c(=O)[nH]c2c1 (stereo not given)	+	4.6	3.5	4.0	i	0.0
O=C(CSc1nnc(CNC(=O)c2ccco2)o1)Nc1cccc(Cl)c1	+	-10.0	-2.0	1.1	i	0.0
Cc1cccc(NC(=O)c2ccc3nc(N4CCOCC4)sc3c2)c1C	i	4.1	0.3	2.8	nt	nt
O=C(Nc1ccccc1[N+](=O)[O-])c1nc[nH]c1C(=O)NCCO	+	-21.9	2.5	2.9	i	0.0
CCCc1ccc(OCc2ccc(C(=O)NN)o2)c(OC)c1	+	3.6	1.8	-5.6	i	0.0
CCN1CCN(Cc2cccc(Oc3ccc(Cl)cc3)c2)CC1	+	7.1	1.6	25.4	i	0.5
Cc1ccccc1OCC(=O)Nc1ccc(N2CCN(C(=O)c3ccco3)CC2)cc1	i	-11.3	1.3	20.2	nt	nt
